Many of the other results were omitted from the sample, so hits are more common in it than they were.
Lipid droplet: hepatic lipid droplet formation modulation; AML12 mouse hepatocytes, oleate lipid droplets, BODIPY imaging; inhibition, % at 6.5 µM; 240,000 tested, 0.4% active; AID 1656;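 active = lipid droplet intensity inhibited by at least 50%, with more than 500 cells counted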
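System: AML12 hepatocytes (mouse). Probe or stimulus: oleic acid at 100 µM to induce lipid droplet formation. Times: overnight treatment with compound plus oleate. Detection: Image-based BODIPY and DAPI two-channel analysis. Evaluation: percent inhibition of filter-corrected integrated lipid droplet intensity per well.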
Lmaj promast: Leishmania major promastigote growth inhibition; 200,000 tested, 9% active; Leishmania major promastigotes, resazurin fluorescence viability; inhibition, % at 10 µM; AID 1063; in the data active = inhibition above about 50%;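 note: promastigotes grown with compound for 44 hours at 28 °C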
MPTP inh: inhibitors of mitochondrial permeability transition pore | isolated mouse mitochondria, Ca2+ swelling absorbance, 30 min | inhibition, % at 10 µM | 360,000 tested, 1.4% active | AID 602449;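 active = inhibition of 50% or more, scaled per plate between neutral and stimulator controls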;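 note: 0% = DMSO wells given calcium and 100% = 1 mM EGTA wells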
Redox H2O2 prof: compounds producing H2O2 with reducing agent – biochemical, NIH compound library profiling, artefact control for MLSCN library redox annotation, primary screen; DTT-dependent redox cycling H2O2, phenol red/HRP absorbance; 100% = 100 µM peroxide control, 0% = buffer; activation, % at 10 µM; 200,000 tested, 0.03% active; AID 878;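 active = activation of at least 50% relative to the plate's high and low controls in the primary single-dose screen; inactive = activation below 50%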;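 note: compound incubated with DTT at 0.8 mM final as the reducing agent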
T cruzi inh: blocks replication of Trypanosoma cruzi | inhibition, % (no concentration beside the values) | T. cruzi beta-gal in NIH3T3, luminescence, 90 h | 300,000 tested, 1.4% active;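 active = mean inhibition across valid replicates above about 55%, limit read from the data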;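 note: signal also drops with host cell toxicity which is not excluded here; 0% = plate median of DMSO wells and 100% = zero luminescence signal; higher percent means less beta-gal luminescence so fewer parasites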
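Test system: β-gal T. cruzi (Tulahuen C4) inside NIH/3T3 cells / Quantity: 5,000 cells/well / Measured by: luminescence from GalScreen with 0.05% NP40, read after 60 min / Medium: DMEM plus 2% FBS / Measure: parasite load inhibition, % / Reagent: Tulahuen C4 trypomastigotes, 5000/well / Schedule: co-culture of at least 90 h after 3 h attachment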
The depositor's hits bear a star; / = not tested or not shown.

SMILES	Lipid droplet	Lmaj promast	MPTP inh	Redox H2O2 prof	T cruzi inh
COC(=O)[C@@H](Cc1c[nH]c2ccccc12)NC(=O)CNC(=O)c1ccccc1OC	-8	/	0	/	-11
OC(COCCOc1ccc(Br)cc1)CN1CCN(Cc2ccccc2)CC1 (centres undefined)	-23	85*	3	0	46
CC(CCCC(C)(C)O)NC(=O)c1ccc(OC2CCN(C(=O)C3CC3)CC2)cc1 (centres undefined)	-17	1	1	0	-11
O=S(=O)(Nc1ccc(N2CCCCC2)cc1)c1ccc(F)c(F)c1	-6	67*	3	0	17
CCN1CCN(CCOc2ccc(Br)cc2C)CC1	-6	93*	1	-1	48
CC(=O)Nc1ccc(S(=O)(=O)NC2=C(N3CCN(Cc4ccccc4)CC3)C(=O)c3ccccc3C2=O)cc1	20	99*	2	1	1
CCN1CCN(CCCNC(=O)c2cc3cc4ccc(OC)cc4nc3o2)CC1	/	100*	-1	1	43
C/C(=N\NC(=O)C1CC1(c1ccccc1)c1ccccc1)c1cccc([N+](=O)[O-])c1 (centres undefined)	-22	60*	2	-1	15
C=CCC[C@@H](Cc1ccc(F)cc1)C(=O)OC[C@@H](Cc1ccccc1)NC(=O)[C@@H](CC=C)CC(=O)N[C@@H](CO)Cc1ccccc1	/	/	1	/	/
Cc1cc(Cl)c(OCCOCCN2CCCC(C)C2)c(Br)c1 (centres undefined)	-79	99*	4	-2	73*
CCCn1c(SCC(=O)N2N=C3/C(=C/c4ccc(OC)cc4)CCCC3C2c2ccc(OC)cc2)n[nH]c1=O (centres undefined)	8	92*	5	0	27
CCOC(=O)c1cc2c(=O)n3ccccc3nc2n(Cc2ccccc2)c1=N	-9	14	0	2	-16
COc1ccc(CCNC(=O)c2ccc(CS(=O)(=O)Cc3ccc(C)cc3)o2)cc1OC	/	/	3	/	/
CC(NC(=O)CN1C(=O)NC2(CCCCCCC2)C1=O)c1ccccc1 (centres undefined)	/	/	0	/	/
CCOc1ccccc1NC(=S)N1CCC(NC(=O)NC23CC4CC(CC(C4)C2)C3)CC1	/	60*	0	-3	4
N#Cc1c(N)nc(SCc2ccncc2)c(C#N)c1-c1cccs1	12	17	1	-1	64*
O=C(NCc1ccco1)Nc1ccc([N+](=O)[O-])cc1	-5	-4	9	-2	2
CCOc1ccc(N(CC(=O)Nc2ccc(C)c(C)c2)S(C)(=O)=O)cc1	-3	/	1	/	7
Cc1ccc(C2=C/C(=C/c3cccnc3)C(=O)O2)c(C)c1	-23	-2	3	0	-14
Cc1ccc(C(=O)Nc2ccc3cn[nH]c3c2)cc1S(=O)(=O)N1CCCCC1	-18	50*	0	0	-15
O=C(COC(=O)c1ccccc1O)Nc1cccnc1Cl	0	46	-1	0	-9
N#CC1=C(N)Nc2nc3ccccc3n2C1c1ccc(Cl)cc1 (centres undefined)	-7	77*	6	0	17
CCOC(=O)CN1C(=O)N[C@@H](c2ccco2)C(C(C)=O)=C1C	/	/	5	/	-1
CN(C)S(=O)(=O)c1ccc2nc(NC(=O)c3cccnc3)sc2c1	10	39	1	0	-11
O=C1C2CCCN2C(=O)N1CCCCN1CCN(c2ccccc2)CC1 (centres undefined)	7	1	1	-1	-11
SMILES	Lipid droplet	Lmaj promast	MPTP inh	Redox H2O2 prof	T cruzi inh
COc1cccc(/C=N\NC(=O)C2C(=O)NCC2c2ccccc2)c1O (centres undefined)	/	96*	-1	2	-10
OCCC1CN(CC2CCCCC2)CCN1CC1CCCCC1 (centres undefined)	-1	/	4	/	40
O=[N+]([O-])c1ccc(Cl)c(S(=O)(=O)Nc2ccc(-c3ccc(N4CCCC4)nn3)cc2)c1	/	/	0	/	6
C=CCNC(=S)NCc1cccnc1	17	80*	-2	/	-6
O=CNCCCc1nc2ccccc2n1Cc1cccc2ccccc12	-1	93*	0	0	/
Cc1ccc(C(=O)NNC(=O)c2ccc(S(=O)(=O)N(C)c3ccccc3)cc2)cc1	/	/	1	/	/
O=C(NCc1ccc(F)cc1)c1ccccc1OCc1ccccc1	-1	79*	4	0	15
CCSc1nc(N2CCOCC2)c2c(c1C#N)CC(C)(C)N(C)C2	5	5	-1	1	30
O=C(c1ccccc1)c1ccc2nc(-c3ccc(NC(=O)c4ccccc4F)cc3)[nH]c2c1	/	61*	-5	1	15
COc1ccc(NC(=O)CN(Cc2ccco2)Cc2ccco2)cc1S(=O)(=O)N1CCCCC1	/	/	0	/	/
COc1cc(C(=O)NCC(c2ccco2)N2CCCC2)ccc1OCc1ccc(Cl)cc1Cl (centres undefined)	/	/	-2	/	/
CN1CCN(C(=O)c2ccc(CN3CCOCC3)cc2)CC1	/	-5	1	0	-13
CCOc1ccc(OCCCCNCCN)cc1	24	86*	/	0	-2
Cc1cc(C(=O)CN2C(=O)NC3(CCCc4sccc43)C2=O)c(C)n1-c1ccc(Cl)cc1 (centres undefined)	3	84*	5	1	27
Cn1c(=O)oc2cc(S(=O)(=O)Nc3ccc4c(c3)OCO4)ccc21	/	66*	0	2	-15
CC1(C)CC(=O)C=C(c2cccc(Cl)c2O)C1	/	/	0	/	/
COc1ccc(C(=O)NCCCc2nc3ccccc3n2Cc2ccccc2C)cc1OC	-30	77*	0	0	-3
Cn1c(=O)c2c(nc(C3CC4C5CCC(C5)C4C3)n2C)n(C)c1=O (centres undefined)	/	/	1	/	/
O=C(CCN1C(=O)/C(=C\c2ccccc2Cl)SC1=S)N1CCN(c2ccccc2)CC1	/	91*	3	0	-9
COc1ccc(C(=O)/C=C/c2ccc(OC)c(Cn3nnc4ccccc43)c2)cc1	-15	85*	3	2	4
COc1ccc(CN2CCCC(N3CCN(c4cccc(Cl)c4)CC3)C2)cc1OC (centres undefined)	-4	/	0	/	56*
CNC(=S)N(CCc1c(C)[nH]c2ccc(Cl)cc12)Cc1cccs1	-11	43	/	-1	60*
CCOc1ccc(N=C(C)C2=C(O)c3ccccc3C2=O)cc1	-11	/	4	/	/
O=[N+]([O-])C(/C=C(/Cl)[N+](=O)[O-])=C(N1CCCCC1)N1CCCCC1	-21	/	1	/	55*
COc1ccc2noc3c2c1C(=O)c1ccccc1-3	/	/	2	/	-1
SMILES	Lipid droplet	Lmaj promast	MPTP inh	Redox H2O2 prof	T cruzi inh
c1ccc(-c2nc(-c3ccncc3)no2)cc1	0	-2	-1	3	19
Cc1cc(C)c2nc(NC(=O)c3ccc(OCC4CCCO4)cc3)sc2c1 (centres undefined)	-1	73*	2	0	-9
NC1CCN(c2c(F)cc3c(=O)c(C(=O)O)cn(C4CC4)c3c2Cl)C1 (centres undefined)	-5	/	-1	/	-11
CCNc1ccc(Br)cc(C(=O)/C=C/c2ccccc2Cl)c1=O	/	99*	5	4	-25
COc1ccc(-c2coc3c(C(=O)Nc4cccnc4)cccc23)c(C)c1	/	/	20	/	/
O=C(CSC1=Nc2ccccc2C2CC=NN12)Nc1ccc(F)c(F)c1F (centres undefined)	/	/	0	/	/
O=C(C1CCC1)N1CCCc2cc(S(=O)(=O)N3CCN(c4ccccc4)CC3)ccc21	-10	/	1	/	21

Screening results from PubChem BioAssay.
